These results are taken from ChEMBL document CHEMBL1806391, “Synthesis and biological evaluation of novel 5-alkyl-2-arylthio-6-((3,4-dihydroquinolin-1(2H)-yl)methyl)pyrimidin-4(3H)-ones as potent non-nucleoside HIV-1 reverse transcriptase inhibitors” (Bioorg Med Chem, 2011).

Data set [1] is described as follows: Selectivity index, ratio of CC50 for human MT4 cells to EC50 for wild type Human immunodeficieny virus 1 3B infected in human MT4 cells. The data set is classed as toxicity, cell-based. The following applies: read-out: Ratio CC50/EC50. Summed up: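 SI is CC₅₀ in mock-infected MT-4 cells divided by EC₅₀ against HIV-1 IIIB, both from 5-day MTT assays in triplicate wells.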

For data set [2], the system named is Human immunodeficiency virus 2. The data set is described as follows: Antiviral activity against wild type Human immunodeficiency virus 2 ROD infected in human MT4 cells assessed as protection against virus-induced cytotoxicity after 5 days by MTT assay. It counts as functional, organism-based. Conditions: Human immunodeficiency virus 2, ISOLATE ROD, MT4, 120 h. An outline of the steps:
(§1)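 MT-4 cells, spun 5 min at 1000 rpm, were resuspended at 6 × 10⁵ cells/mL and infected with HIV-1 IIIB or HIV-2 ROD. Compounds were added at the start in serial fivefold dilutions, in triplicate wells. Viability was read by MTT reduction at 540 and 690 nm five days post-infection. EC₅₀ is the concentration giving 50% protection from viral cytopathic effect, using the median OD of three wells.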

Data set [3] is described as follows: Cytotoxic activity against human MT4 cells assessed as viability of mock-infected cells after 5 days by MTT assay. The data set is classed as cell-based. An outline of the steps:
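Mock-infected, exponentially growing MT-4 cells (6 × 10⁵ cells/mL) were exposed to serial fivefold compound dilutions in triplicate wells. After 5 days, viability was read by MTT formazan absorbance at 540 and 690 nm. CC₅₀ is the concentration that lowered OD540 of the mock-infected control by 50%, using the median OD of three wells.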

Data set [4] deals with Human immunodeficiency virus 2. Put plainly: Antiviral activity against Human immunodeficiency virus 2 ROD infected in human MT4 cells assessed as inhibition of viral replication. It counts as functional, organism-based. Conditions: ISOLATE ROD. An outline of the steps: as §1
Data set [5] deals with Human immunodeficiency virus 1. Put plainly: Antiviral activity against wild type Human immunodeficiency virus 1 3B infected in human MT4 cells assessed as protection against virus-induced cytotoxicity after 5 days by MTT assay. It counts as functional, organism-based. The following applies: MT4, 120 h. An outline of the steps:
as §1
In general terms: Tetrazolium assays rely on reduction of a dye to a coloured formazan, in cell work by metabolically active cells.

Activity calls are given as the source filed them. No cut-off for these calls is given here.

For `Cc1c(CN2CCCc3ccccc32)nc(SCc2ccc(F)cc2)[nH]c1=O`, in data set [1], the selectivity ratio was less than 1. In addition, the EC50 in data set [2] and in data set [5] was greater than 8.67 µM throughout. Also, the CC50 (usually the concentration that lowers cell viability or growth by half) at 120 h in data set [3] stood at 8.67 µM. Also, in data set [4], the inhibition result was “inactive”.
Consider `O=C(CSc1nc(CN2CCCc3ccccc32)cc(=O)[nH]1)c1ccccc1`, for which, in data set [1], the selectivity ratio came to 6. Further, the EC50 (in general, the concentration needed to bring the measured effect to its halfway point) in data set [2] was greater than 153 µM; in data set [5], 24.6 µM. For the same compound, the CC50 at 120 h in data set [3] was 153 µM. Further, in data set [4], the inhibition result is “inactive”.
As to `CCc1c(CN2CCCc3ccccc32)nc(SCC(=O)c2ccc(OC)cc2)[nH]c1=O`, in data set [1], the selectivity ratio amounted to 164. The EC50 in data set [2] is greater than 61.8 µM; in data set [5] it was 0.38 µM. In addition, the cytotoxic concentration (CC50) at 120 h in data set [3] came to 61.8 µM. Further, the inhibition result in data set [4] is “inactive”.
As to `CCc1c(CN2CCCc3ccccc32)nc(SCc2ccc([N+](=O)[O-])cc2)[nH]c1=O`, in data set [1], the selectivity ratio amounted to 188. Moreover, the EC50 is greater than 195 µM in data set [2] and 1.03 µM in data set [5]. In addition, the CC50 at 120 h in data set [3] amounted to 195 µM. The inhibition result in data set [4] is “inactive”.
In the same order, the values of `Cc1c(CN2CCCc3ccccc32)nc(SCC(=O)c2ccccc2)[nH]c1=O` are 31, greater than 12.2 µM, 0.39 µM, 12.2 µM and “inactive”.
The matching figures for `CCc1c(CN2CCCc3ccccc32)nc(SCc2ccc(C)cc2)[nH]c1=O`: less than 29, greater than 160 µM, no less than 5.42 µM, 160 µM and “inactive”.
In the same order, the values of `Cc1c(CN2CCCc3ccccc32)nc(SCC(=O)c2ccc(Cl)cc2)[nH]c1=O` are 19, greater than 42.1 µM, 2.16 µM, 42.1 µM and “inactive”.
For the compound `CC(C)Nc1cccnc1N1CCN(C(=O)c2cc3cc(NS(C)(=O)=O)ccc3[nH]2)CC1` [DELAVIRDINE], the selectivity ratio in data set [1] is greater than 12. The CC50 at 120 h in data set [3] is greater than 3.83 µM.
For the compound `COc1ccc(CSc2nc(CN3CCCc4ccccc43)c(C)c(=O)[nH]2)cc1`, the selectivity ratio in data set [1] was determined as 93. In addition, the figures for the EC50 in data set [2] and in data set [5] were greater than 59.6 µM and 0.64 µM, respectively. Further, the CC50 at 120 h in data set [3] came out at 59.6 µM. For the same compound, the inhibition entry in data set [4] is “inactive”.
In the same order, the values of `Cc1c(CN2CCCc3ccccc32)nc(SCc2ccc(Cl)cc2)[nH]c1=O` are no more than 29, greater than 65.5 µM, no less than 2.25 µM, 65.5 µM and “inactive”.
On to `Cc1ccnc2c1NC(=O)c1cccnc1N2C1CC1` [NEVIRAPINE], for which the CC50 at 120 h in data set [3] is greater than 15 µM.
Consider `COc1ccc(C(=O)CSc2nc(CN3CCCc4ccccc43)cc(=O)[nH]2)cc1`, for which the selectivity ratio in data set [1] turned out to be 7. Moreover, the EC50 in data set [2] was greater than 160 µM; in data set [5], 24 µM. The CC50 at 120 h in data set [3] was found to be 160 µM. Further, in data set [4], the inhibition entry is “inactive”.
For `Cc1c(CN2CCCc3ccccc32)nc(SCC(=O)c2ccc([N+](=O)[O-])cc2)[nH]c1=O`, the selectivity ratio in data set [1] is no more than 8. Besides, the EC50 is greater than 23.7 µM in data set [2] and no less than 3.13 µM in data set [5]. In data set [3], the CC50 at 120 h is 23.7 µM. For the same compound, the inhibition entry in data set [4] is “inactive”.
With `CCc1c(CN2CCCc3ccccc32)nc(SCC(=O)c2ccc(F)cc2)[nH]c1=O`, the selectivity ratio in data set [1] was 273. Also, the EC50 was greater than 156 µM in data set [2] and 0.57 µM in data set [5]. Further, the CC50 at 120 h in data set [3] came out at 156 µM. Besides, the inhibition entry in data set [4] was “inactive”.
The matching figures for `CCc1c(CN2CCCc3ccccc32)nc(SCc2ccc(F)cc2)[nH]c1=O`: less than 1, greater than 133 µM, greater than 133 µM, 133 µM and “inactive”.
In the same order, the values of `O=C(CSc1nc(CN2CCCc3ccccc32)cc(=O)[nH]1)c1ccc(Cl)cc1` are less than 1, greater than 75.6 µM, greater than 75.6 µM, 75.6 µM and “inactive”.
In the same order, the values of `CCc1c(CN2CCCc3ccccc32)nc(SCc2ccc(OC)cc2)[nH]c1=O` are 244, greater than 147 µM, 0.59 µM, 147 µM and “inactive”.
On to `N#Cc1ccc(CSc2nc(CN3CCCc4ccccc43)cc(=O)[nH]2)cc1`, for which, in data set [1], the selectivity ratio was no more than 2. Further, the figures for the concentration giving a half-maximal response (EC50) in data set [2] and in data set [5] were greater than 86.8 µM and no less than 43 µM, respectively. Besides, the CC50 at 120 h in data set [3] is 86.8 µM. Also, the inhibition result in data set [4] was “inactive”.
`O=c1cc(CN2CCCc3ccccc32)nc(SCc2ccc(Cl)cc2)[nH]1`: in data set [1], the selectivity ratio was less than 1. For the same compound, the EC50 in data set [2] and in data set [5] was greater than 53.6 µM in each case. Moreover, the half-maximal cytotoxic concentration (CC50) at 120 h in data set [3] is greater than 53.6 µM. In addition, the inhibition entry in data set [4] was “inactive”.
Turning to `Cc1c(CN2CCCc3ccccc32)nc(SCC(=O)c2ccc(C#N)cc2)[nH]c1=O`, the selectivity ratio in data set [1] amounted to 6. Further, the figures for the EC50 in data set [2] and in data set [5] were greater than 44.5 µM and 7.35 µM, respectively. In data set [3], the CC50 at 120 h is 44.5 µM. Moreover, the inhibition entry in data set [4] was “inactive”.
In the same order, the values of `O=C(CSc1nc(CN2CCCc3ccccc32)cc(=O)[nH]1)c1ccc(F)cc1` are 5, greater than 136 µM, 29.6 µM, 136 µM and “inactive”.
The matching figures for `CCc1c(CN2CCCc3ccccc32)nc(SCC(=O)c2ccc([N+](=O)[O-])cc2)[nH]c1=O`: 56, greater than 111 µM, 1.98 µM, 111 µM and “inactive”.
Turning to `Cc1c(CN2CCCc3ccccc32)nc(SCc2ccccc2)[nH]c1=O`, in data set [1], the selectivity ratio was less than 1. The EC50 in data set [2] and in data set [5] was greater than 6.69 µM in each case. In addition, in data set [3], the CC50 at 120 h came to 6.69 µM. The inhibition entry in data set [4] is “inactive”.
For the compound `CCc1c(CN2CCCc3ccccc32)nc(SCC(=O)c2ccc(C)cc2)[nH]c1=O`, the selectivity ratio in data set [1] came to 271. For the same compound, the EC50 is greater than 288 µM in data set [2] and 1.06 µM in data set [5]. Also, in data set [3], the CC50 at 120 h is 288 µM. In addition, the inhibition entry in data set [4] was “inactive”.
As to `Cc1ccc(C(=O)CSc2nc(CN3CCCc4ccccc43)c(C)c(=O)[nH]2)cc1`, the selectivity ratio in data set [1] came out at 32. Also, the figures for the EC50 in data set [2] and in data set [5] were greater than 62.4 µM and 1.95 µM, respectively. The CC50 at 120 h in data set [3] was 62.4 µM. In data set [4], the inhibition result is “inactive”.
In the same order, the values of `CCc1c(CN2CCCc3ccccc32)nc(SCc2ccc(Cl)cc2)[nH]c1=O` are no more than 25, greater than 135 µM, no less than 5.42 µM, 135 µM and “inactive”.
Turning to `Cc1c(CN2CCCc3ccccc32)nc(SCc2ccc(C#N)cc2)[nH]c1=O`, in data set [1], the selectivity ratio came to 7. The figures for the EC50 in data set [2] and in data set [5] were greater than 13 µM and 1.78 µM, respectively. In addition, the CC50 at 120 h in data set [3] was 13 µM. Moreover, the inhibition entry in data set [4] was “inactive”.
In the same order, the values of `Cc1c(CN2CCCc3ccccc32)nc(SCC(=O)c2ccc(F)cc2)[nH]c1=O` are 34, greater than 15.4 µM, 0.46 µM, 15.4 µM and “inactive”.
In the case of `CCc1c(CN2CCCc3ccccc32)nc(SCC(=O)c2ccc(C#N)cc2)[nH]c1=O`, in data set [1], the selectivity ratio was found to be 109. The concentration for a half-maximal effect (EC50) in data set [2] was greater than 115 µM; in data set [5], 1.06 µM. The CC50 at 120 h in data set [3] turned out to be 115 µM. Moreover, the inhibition result in data set [4] was “inactive”.
Turning to `O=C(CSc1nc(CN2CCCc3ccccc32)cc(=O)[nH]1)c1ccc([N+](=O)[O-])cc1`, the selectivity ratio in data set [1] is less than 1. Further, the EC50 in data set [2] and in data set [5] was greater than 209 µM in each case. The CC50 at 120 h in data set [3] is 209 µM. The inhibition entry in data set [4] was “inactive”.
With `COc1ccc(C(=O)CSc2nc(CN3CCCc4ccccc43)c(C)c(=O)[nH]2)cc1`, the selectivity ratio in data set [1] worked out at 144. Moreover, the results for the EC50 in data set [2] and in data set [5] were greater than 60.7 µM and 0.42 µM, respectively. Besides, in data set [3], the CC50 at 120 h turned out to be 60.7 µM. For the same compound, the inhibition entry in data set [4] was “inactive”.
The matching figures for `COc1ccc(CSc2nc(CN3CCCc4ccccc43)cc(=O)[nH]2)cc1`: 7, greater than 181 µM, 25.1 µM, 181 µM and “inactive”.
Turning to `Cc1cn([C@H]2C[C@H](N=[N+]=[N-])[C@@H](CO)O2)c(=O)[nH]c1=O` [ZIDOVUDINE], the selectivity ratio in data set [1] is greater than 6190. In addition, the half-maximal cytotoxic concentration (CC50) at 120 h in data set [3] is greater than 93.5 µM.
The matching figures for `O=C1Nc2ccc(Cl)cc2[C@@](C#CC2CC2)(C(F)(F)F)O1` [EFAVIRENZ]: greater than 1430 and greater than 6.34 µM.
